# ABCB1 block = ABCB1 efflux pump inhibitors, primary screen, cell-based, multiplex, flow cytometry, ABCG2 counter-screen | ATP-dependent translocase ABCB1 (Homo sapiens), P08183 | CCRF-Adr cells, JC-1 efflux | inhibition, % at 6.6 µM | 190,000 tested, 0.067% active | AID 1326, 2008; in the data active = inhibition above about 40%;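 also: 0% = vehicle and 100% = reference inhibitor; higher value means more JC-1 retained so stronger ABCB1 efflux block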
# ABCG2 inh = ABCG2 efflux pump inhibitors, primary screen, multiplex with ABCB1, IgMXP3 cells, flow cytometry. Broad substrate specificity ATP-binding cassette transporter ABCG2 (Homo sapiens), Q9UNQ0. JC-1 efflux. inhibition, % at 6.6 µM. 190,000 tested, 0.1% active. AID 1325, 2008;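 active = inhibition above 80%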;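 also: 0% = DMSO and 100% = nicardipine control wells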
# Target sequence (Q9UNQ0 whole entry, looked up): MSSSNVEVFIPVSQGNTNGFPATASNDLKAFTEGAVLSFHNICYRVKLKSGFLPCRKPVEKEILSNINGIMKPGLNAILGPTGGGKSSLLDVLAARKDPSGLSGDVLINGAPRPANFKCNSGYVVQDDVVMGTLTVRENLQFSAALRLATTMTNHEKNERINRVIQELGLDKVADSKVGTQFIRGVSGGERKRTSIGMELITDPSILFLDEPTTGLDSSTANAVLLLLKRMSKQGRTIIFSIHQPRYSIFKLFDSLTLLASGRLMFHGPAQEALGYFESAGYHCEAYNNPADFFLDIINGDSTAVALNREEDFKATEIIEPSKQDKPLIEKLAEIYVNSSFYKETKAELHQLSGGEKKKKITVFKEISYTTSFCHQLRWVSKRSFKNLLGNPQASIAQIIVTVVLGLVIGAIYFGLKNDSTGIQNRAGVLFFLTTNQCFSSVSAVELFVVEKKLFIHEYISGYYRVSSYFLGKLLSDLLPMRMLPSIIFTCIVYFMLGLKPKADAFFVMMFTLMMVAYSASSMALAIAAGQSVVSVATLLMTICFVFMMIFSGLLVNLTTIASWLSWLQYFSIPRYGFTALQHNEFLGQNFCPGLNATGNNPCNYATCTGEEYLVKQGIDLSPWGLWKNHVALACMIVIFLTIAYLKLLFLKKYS
#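 Test system: IgMXP3 (ABCG2) plus far-red-tagged CCRF-Adr (ABCB1) cells / Amount: 3 million cells/mL in well / Reagent: JC-1 transporter substrate / Timing: 10 min compound exposure, 25 °C / Signal: flow cytometry, 530 nm JC-1 signal / Read-out: percent efflux inhibition, scaled nicardipine 100% to DMSO 0% / Benchmarks: nicardipine as high control, DMSO as low control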
# MEKK3 PB1 HTS = modulators of MEKK3-MEK5 PB1 binding, primary screen, biochemical, wildtype MEKK3, multiplex bead flow cytometry, Alexa488-MEK5; Mitogen-activated protein kinase kinase kinase 3 (Homo sapiens), Q99759; binding response (% of control), % at 10 µM; bead-based flow cytometry, Alexa488-MEK5 binding to MEKK3; actives lie on both sides; 0 = blocked by unlabeled MEK5, 100 = vehicle; 290,000 tested, 1.4% active; AID 1529, 2009;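 active = binding response more than 3 SD above or below the average of its plate-row segment, actives on both sides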;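 also: Alexa488 bead fluorescence after subtracting the streptavidin-only scavenger bead signal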
# MEKK2 WT-MEK5 = modulators of MEK5 binding to wildtype MEKK2, primary screen, biochemical, multiplex bead flow cytometry, Alexa488-MEK5; Mitogen-activated protein kinase kinase kinase 2 (Homo sapiens), Q9Y2U5; Alexa488-MEK5 binding to MEKK2 WT; actives lie on both sides; binding response (% of control), % at 10 µM; 290,000 tested, 1.1% active; in the data active = binding response below about 67% or above about 130%
# MEKK2mut PB1 HTS = MEK5 binding signal on mutant MEKK2 PB1, primary screen, biochemical, multiplex bead flow cytometry, Alexa488-MEK5 | 290,000 tested, 0.35% active | percent response, % at 10 µM | Alexa488-MEK5 binding to MEKK2 mutant | AID 1530, 2009; in the data active = percent response above about 24%, passing the limit was not always enough
# An asterisk follows results filed as active; ? = inconclusive; . = no result shown; [ ] = dose if it differs, or a comment. Most compounds without a hit are left out; they make up all but 2.3% or so of the library.
SMILES,ABCB1 block,ABCG2 inh,MEKK3 PB1 HTS,MEKK2 WT-MEK5,MEKK2mut PB1 HTS
Cc1cc(Br)cc(Cl)c1OC(=O)c1ccncc1,.,.,1.0*[inhibitor],1.0*[inhibitor],-39
COC(=O)c1ccccc1NC(=S)N1CCN(c2ccccc2)CC1,.,.,108,104,8
O=C1c2ccccc2-c2onc3c(N4CCN(CCO)CC4)cc(N4CCN(C(=O)c5ccco5)CC4)c1c23,.,.,81*[inhibitor],85,3
CC1=C(C(=O)O)N2C(=O)C(NC(=O)c3nn(C)cc3[N+](=O)[O-])C2SC1 (configuration not stated),0,-2,?,?,139*
Cn1c(CCN2CCCCC2)nc2cc(NC(=O)COc3ccc(Cl)cc3)ccc21,.,.,100,114,4
COc1ccc(CN2CCNC(=O)C2CC(=O)NCC(C)(C)N2CCOCC2)cc1C (configuration not stated),.,.,105,107,-3
O=C(Nc1ccccc1)c1ccc(NCc2ccco2)c(S(=O)(=O)N2CCOCC2)c1,2,12,95,97,-4
CCc1ccc(C(=O)N/N=C/c2ccncc2)s1,.,.,105,98,0
N#C/C(=C/c1cn(-c2ccccc2)nc1-c1cccc(OCc2ccc(F)cc2)c1)C(=O)NCCCn1ccnc1,1,9,172*,131,3
COc1cc(OC)cc(C(=O)NCc2n[nH]c(=S)n2-c2ccccc2)c1,0,-1,98,96,-2
C=CCc1ccccc1OCC(=O)NNC(=S)NCc1ccccc1,.,.,104,106,4
Cc1[nH]c2ccccc2c1/C=N/Nc1ccc(F)cc1F,-1,-7,131,0.0*,6
CC1CCCCN1S(=O)(=O)c1ccc(C(=O)N(CCCN(C)C)c2nc3ccc(Br)cc3s2)cc1 (configuration not stated),.,.,117,258*,76*
C=CCN(C(=O)c1csnn1)C(C(=O)NC1CCCC1)c1c(F)cccc1Cl (configuration not stated),.,.,105,153*,14
ClC(Cl)(Cl)c1nc2ccccc2n2nncc12,.,.,96,93,0
COc1sc(SC)cc1/C=N/NC(=O)c1ccncc1,.,.,103,97,-4
COc1ccc(C(=O)c2cc([N+](=O)[O-])ccc2N2CCCC2)cc1,8,21,132*,106,1
N#C/C(=C\c1sc(N2CCOCC2)nc1-c1ccccc1)C(=O)Nc1cccc2ccccc12,23,16,135*,92,5
O=C1Nc2cc(C(=O)NCCCN3CCCC3)ccc2S/C1=C\c1ccccc1,.,.,105,153*,18
CC1CCc2c(sc(NC(=O)c3c([N+](=O)[O-])cnn3C)c2C(N)=O)C1 (configuration not stated),.,.,104,105,6
O=C(O)c1cc(C(=O)O)cc(-c2ccc(/C=c3/sc4nc5ccccc5n4c3=O)o2)c1,-1,-3,71*[inhibitor],61*[inhibitor],-37
COc1ccc(OC)c(NC(=O)CN(Cc2ccc(F)cc2)C2CCCCC2)c1,.,.,99,94,-4
Cc1sc2nc(CN3CCCCC3)nc(N3CCN(C(=O)c4ccco4)CC3)c2c1C,1,3,101,104,9
CN(C)CCCN(C(=O)c1ccc2c(c1)OCCO2)c1nc2cc3c(cc2s1)OCO3,.,.,96,103,-2
Cc1ccc(/C=N/Nc2ccnc3cc(Cl)ccc23)c(C)c1,0,0,101,167*,30
SMILES,ABCB1 block,ABCG2 inh,MEKK3 PB1 HTS,MEKK2 WT-MEK5,MEKK2mut PB1 HTS
CC(C)CN(CC(C)C)C(=O)CN1C(=O)NC2(CCCc3ccccc32)C1=O (configuration not stated),.,.,107,105,7
Cc1cc(=O)n2c3ccccc3n(CC(O)CN3CCC(C)CC3)c2c1C#N (configuration not stated),1,-4,135*,105,0
COc1ccc2nc(C)cc(NCc3ccc(F)cc3)c2c1,.,.,54*[inhibitor],.,.
CC(C)OCCCN1C(=O)c2[nH]nc(-c3ccccc3O)c2C1c1cccc(Cl)c1 (configuration not stated),0,0,138*,110,3
COc1cc2c(cc1OC)CN(C1CCCN(Cc3cc(Cl)ccc3O)C1)CC2 (configuration not stated),.,.,100,111,4
O=C(CN(C(=O)c1csnn1)c1ccc(F)cc1)NCc1ccc2c(c1)OCO2,.,.,99,103,-1
CC(C)NC(=O)C(c1ccc(F)cc1)N(C(=O)CCC(=O)Nc1ccccn1)C1CCCCC1 (configuration not stated),.,.,97,99,-3
COc1ccc2c(c1)c(C(=O)N/N=C/c1ccc(Cl)cc1)c(C)n2C,.,.,98,95,-2
CCc1cccc(CC)c1N(COC)C(=O)Cn1nnc2ccccc21,2,7,.,.,.
Cc1ccc2oc(=O)c3cc(C(=O)NCCCN4CCCC(C)C4)sc3c2c1 (configuration not stated),.,.,105,136*,16
COc1cc2c3nnc(-c4ccc(F)cc4)c-3cn(Cc3ccccc3F)c2cc1OC,0,0,92,100,-2
CN(C)CCCN(C(=O)c1ccc(S(=O)(=O)N2CCc3ccccc32)cc1)c1nc2c(Cl)cccc2s1,.,.,109,257*,58*
CCn1c(=O)c(CCC(=O)N2CCN(c3ccccn3)CC2)c(C)c2c(C)nn(-c3cccc(C)c3)c21,.,.,96,89,-14
Cc1ccc(S(=O)(=O)Oc2ccccc2/C=N/NC(N)=S)cc1,1,3,97,97,-3
O=c1c2cc(N3CCOCC3)ccc2[nH]c(=S)n1CCCN1CCN(c2ccccc2F)CC1,53*,33,65,77,-10
COCc1ccc(CN2CCC(C(=O)Nc3cccc(-c4cscn4)c3)CC2)o1,.,.,104,109,4
COc1ccc(N2CCN(C(=O)C(=O)c3cn(CC(=O)N4CCCCCC4)c4ccccc34)CC2)cc1,.,.,97,-5.0*,5
Cc1ccc(C(C)C)c(OCC(=O)Nc2ccc3c(c2)nc(CCN2CCCCC2)n3C)c1,.,.,103,141*,12
Cc1nc2nc(SCC(=O)NCCN3CCOCC3)nn2c(C)c1Cc1ccccc1,1,4,100,102,1
Cc1ccc(C(=O)c2cc([N+](=O)[O-])ccc2N2CCOCC2)cc1C,0,-3,144*,111,1
Cc1ccc2nc(N(CCCN(C)C)C(=O)c3cc4ccccc4oc3=O)sc2c1,2,13,104,117,1
